Source: ChEMBL document CHEMBL1250442, “Inhibiting gene expression at transcription start sites in chromosomal DNA with antigene RNAs” (Nat Chem Biol, 2005)
Activity calls are given as the source filed them. No cut-off for these calls is given here.

Assays:
T47D [1] = assay: Inhibition of PR-B gene expression in human T47D cells at 25 nM by syber green assay; assay type: functional
How it was run: (§1)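 T47D cells plated at 80,000/well without antibiotics two days before Oligofectamine transfection with agRNA duplex (25 or 100 nM final); medium changed at 24 h, harvest day 5 unless stated otherwise. TRIzol total RNA; PR mRNA by real-time PCR with SYBR Green: 50 °C 2 min, 95 °C 10 min, 40 cycles 95 °C 15 s/60 °C 1 min.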

T47D [2] = assay: Inhibition of PR-B gene expression in human T47D cells at 25 nM by syber green assay in presence of 10 nM estradiol; assay type: functional, cell-based
T47D [3] = assay: Inhibition of PR-A gene expression in human T47D cells at 25 nM by syber green assay; assay type: functional; how it was run: as §1
T47D [4] = assay: Inhibition of PR-A gene expression in human T47D cells at 25 nM by syber green assay in presence of 10 nM estradiol; assay type: functional, cell-based
T47D [5] = assay: Inhibition of PR-A mRNA gene expression in human T47D cells at 100 nM by syber green assay; assay type: functional; how it was run: as §1
T47D [6] = assay: Inhibition of PR-B mRNA gene expression in human T47D cells at 100 nM by syber green assay; assay type: functional
How it was run: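 T47D cells in RPMI-1640 with 10% FBS, NEAA, insulin, 37 °C, 5% CO2. Plated two days before transfection without antibiotics. Oligofectamine-mediated duplex RNA transfection at 100 nM final, medium changed at 24 h, harvest five days post-transfection. Total RNA extracted with TRIzol. hPR mRNA quantified by SYBR Green qPCR: 50 °C 2 min, 95 °C 10 min, then 40 cycles of 95 °C 15 s / 60 °C 1 min.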

For Cc1cn(CC(=O)N(CCNC(=O)CN(CCNC(=O)CN(CCNC(=O)CN(CCNC(=O)CN(CCNC(=O)CN(CCNC(=O)CN(CCNC(=O)CN(CCNC(=O)CN(CCNC(=O)CN(CCNC(=O)CN(CCNC(=O)CN(CCNC(=O)CN(CCNC(=O)CN(CCNC(=O)CN(CCNC(=O)CN(CCNC(=O)CN(CCNC(=O)CN(CCNC(=O)CN(CCNC(=O)CN(CCNC(=O)CN)C(=O)Cn2ccc(N)nc2=O)C(=O)Cn2cnc3c(=O)[nH]c(N)nc32)C(=O)Cn2ccc(=O)[nH]c2=O)C(=O)Cn2ccc(=O)[nH]c2=O)C(=O)Cn2cnc3c(=O)[nH]c(N)nc32)C(=O)Cn2ccc(=O)[nH]c2=O)C(=O)Cn2ccc(=O)[nH]c2=O)C(=O)Cn2cnc3c(N)ncnc32)C(=O)Cn2cnc3c(=O)[nH]c(N)nc32)C(=O)Cn2cnc3c(N)ncnc32)C(=O)Cn2cnc3c(N)ncnc32)C(=O)Cn2cnc3c(N)ncnc32)C(=O)Cn2cnc3c(=O)[nH]c(N)nc32)C(=O)Cn2ccc(N)nc2=O)C(=O)Cn2ccc(=O)[nH]c2=O)C(=O)Cn2cnc3c(=O)[nH]c(N)nc32)C(=O)Cn2ccc(=O)[nH]c2=O)C(=O)Cn2ccc(N)nc2=O)C(=O)Cn2ccc(=O)[nH]c2=O)CC(=O)NCCN(CC(=O)NCC(=O)O)C(=O)Cn2cc(C)c(=O)[nH]c2=O)c(=O)[nH]c1=O, the inhibition at 0.025 µM (T47D [1]) was under 20%, the inhibition (T47D [2]) was “Active” and the inhibition at 0.025 µM (T47D [3]) was under 20%. The inhibition (T47D [4]) was “Active”, the inhibition at 0.1 µM (T47D [5]) was 29% and the inhibition at 0.1 µM (T47D [6]) was 26%.
With Cc1cn(CC(=O)N(CCNC(=O)CN(CCNC(=O)CN(CCNC(=O)CN(CCNC(=O)CN(CCNC(=O)CN(CCNC(=O)CN(CCNC(=O)CN(CCNC(=O)CN(CCNC(=O)CN(CCNC(=O)CN(CCNC(=O)CN(CCNC(=O)CN(CCNC(=O)CN(CCNC(=O)CN(CCNC(=O)CN(CCNC(=O)CN(CCNC(=O)CN(CCNC(=O)CN(CCNC(=O)CN(CCNC(=O)CN)C(=O)Cn2cnc3c(N)ncnc32)C(=O)Cn2cnc3c(=O)[nH]c(N)nc32)C(=O)Cn2cnc3c(=O)[nH]c(N)nc32)C(=O)Cn2cnc3c(N)ncnc32)C(=O)Cn2cnc3c(=O)[nH]c(N)nc32)C(=O)Cn2cnc3c(=O)[nH]c(N)nc32)C(=O)Cn2ccc(N)nc2=O)C(=O)Cn2cnc3c(=O)[nH]c(N)nc32)C(=O)Cn2ccc(=O)[nH]c2=O)C(=O)Cn2ccc(=O)[nH]c2=O)C(=O)Cn2cnc3c(=O)[nH]c(N)nc32)C(=O)Cn2ccc(=O)[nH]c2=O)C(=O)Cn2ccc(=O)[nH]c2=O)C(=O)Cn2cnc3c(N)ncnc32)C(=O)Cn2cnc3c(=O)[nH]c(N)nc32)C(=O)Cn2cnc3c(N)ncnc32)C(=O)Cn2cnc3c(N)ncnc32)C(=O)Cn2cnc3c(N)ncnc32)C(=O)Cn2cnc3c(=O)[nH]c(N)nc32)CC(=O)NCCN(CC(=O)NCC(=O)O)C(=O)Cn2cc(C)c(=O)[nH]c2=O)c(=O)[nH]c1=O the inhibition at 0.025 µM (T47D [1]) was 34%, the inhibition (T47D [2]) was “Active” and the inhibition at 0.025 µM (T47D [3]) was under 20%. For the same compound, the inhibition (T47D [4]) was “Active”, the inhibition at 0.1 µM (T47D [5]) was 52% and the inhibition at 0.1 µM (T47D [6]) was 68%.
For Cc1cn(CC(=O)N(CCNC(=O)CN(CCNC(=O)CN(CCNC(=O)CN(CCNC(=O)CN(CCNC(=O)CN(CCNC(=O)CN(CCNC(=O)CN(CCNC(=O)CN(CCNC(=O)CN(CCNC(=O)CN(CCNC(=O)CN(CCNC(=O)CN(CCNC(=O)CN(CCNC(=O)CN(CCNC(=O)CN(CCNC(=O)CN(CCNC(=O)CN(CCNC(=O)CN(CCNC(=O)CN(CCNC(=O)CN)C(=O)Cn2cnc3c(=O)[nH]c(N)nc32)C(=O)Cn2ccc(=O)[nH]c2=O)C(=O)Cn2ccc(=O)[nH]c2=O)C(=O)Cn2cnc3c(=O)[nH]c(N)nc32)C(=O)Cn2ccc(=O)[nH]c2=O)C(=O)Cn2ccc(=O)[nH]c2=O)C(=O)Cn2cnc3c(N)ncnc32)C(=O)Cn2cnc3c(=O)[nH]c(N)nc32)C(=O)Cn2cnc3c(N)ncnc32)C(=O)Cn2cnc3c(N)ncnc32)C(=O)Cn2cnc3c(N)ncnc32)C(=O)Cn2cnc3c(=O)[nH]c(N)nc32)C(=O)Cn2ccc(N)nc2=O)C(=O)Cn2ccc(=O)[nH]c2=O)C(=O)Cn2cnc3c(=O)[nH]c(N)nc32)C(=O)Cn2ccc(=O)[nH]c2=O)C(=O)Cn2ccc(N)nc2=O)C(=O)Cn2ccc(=O)[nH]c2=O)C(=O)Cn2cnc3c(=O)[nH]c(N)nc32)CC(=O)NCCN(CC(=O)NCC(=O)O)C(=O)Cn2cc(C)c(=O)[nH]c2=O)c(=O)[nH]c1=O, the inhibition at 0.025 µM (T47D [1]) was under 20%, the inhibition (T47D [2]) was “Active” and the inhibition at 0.025 µM (T47D [3]) was under 20%. The inhibition (T47D [4]) was “Active”, the inhibition at 0.1 µM (T47D [5]) was under 20% and the inhibition at 0.1 µM (T47D [6]) was under 20%.
With Cc1cn(CC(=O)N(CCNC(=O)CN(CCNC(=O)CN(CCNC(=O)CN(CCNC(=O)CN(CCNC(=O)CN(CCNC(=O)CN(CCNC(=O)CN(CCNC(=O)CN(CCNC(=O)CN(CCNC(=O)CN(CCNC(=O)CN(CCNC(=O)CN(CCNC(=O)CN(CCNC(=O)CN(CCNC(=O)CN(CCNC(=O)CN(CCNC(=O)CN(CCNC(=O)CN(CCNC(=O)CN(CCNC(=O)CN)C(=O)Cn2ccc(=O)[nH]c2=O)C(=O)Cn2ccc(N)nc2=O)C(=O)Cn2ccc(N)nc2=O)C(=O)Cn2ccc(N)nc2=O)C(=O)Cn2ccc(=O)[nH]c2=O)C(=O)Cn2cnc3c(N)ncnc32)C(=O)Cn2cnc3c(=O)[nH]c(N)nc32)C(=O)Cn2cnc3c(N)ncnc32)C(=O)Cn2cnc3c(=O)[nH]c(N)nc32)C(=O)Cn2cnc3c(=O)[nH]c(N)nc32)C(=O)Cn2cnc3c(N)ncnc32)C(=O)Cn2cnc3c(=O)[nH]c(N)nc32)C(=O)Cn2cnc3c(=O)[nH]c(N)nc32)C(=O)Cn2cnc3c(N)ncnc32)C(=O)Cn2cnc3c(=O)[nH]c(N)nc32)C(=O)Cn2cnc3c(=O)[nH]c(N)nc32)C(=O)Cn2ccc(N)nc2=O)C(=O)Cn2cnc3c(=O)[nH]c(N)nc32)C(=O)Cn2ccc(=O)[nH]c2=O)CC(=O)NCCN(CC(=O)NCC(=O)O)C(=O)Cn2cc(C)c(=O)[nH]c2=O)c(=O)[nH]c1=O the inhibition at 0.025 µM (T47D [1]) was under 20%, the inhibition (T47D [2]) was “Active” and the inhibition at 0.025 µM (T47D [3]) was under 20%. For the same compound, the inhibition (T47D [4]) was “Active”, the inhibition at 0.1 µM (T47D [5]) was 41% and the inhibition at 0.1 µM (T47D [6]) was 48%.
Cc1cn(CC(=O)N(CCNC(=O)CN(CCNC(=O)CN(CCNC(=O)CN(CCNC(=O)CN(CCNC(=O)CN(CCNC(=O)CN(CCNC(=O)CN(CCNC(=O)CN(CCNC(=O)CN(CCNC(=O)CN(CCNC(=O)CN(CCNC(=O)CN(CCNC(=O)CN(CCNC(=O)CN(CCNC(=O)CN(CCNC(=O)CN(CCNC(=O)CN(CCNC(=O)CN(CCNC(=O)CN(CCNC(=O)CN)C(=O)Cn2cnc3c(=O)[nH]c(N)nc32)C(=O)Cn2ccc(N)nc2=O)C(=O)Cn2ccc(=O)[nH]c2=O)C(=O)Cn2cnc3c(=O)[nH]c(N)nc32)C(=O)Cn2ccc(N)nc2=O)C(=O)Cn2ccc(N)nc2=O)C(=O)Cn2ccc(=O)[nH]c2=O)C(=O)Cn2cnc3c(=O)[nH]c(N)nc32)C(=O)Cn2cnc3c(=O)[nH]c(N)nc32)C(=O)Cn2ccc(N)nc2=O)C(=O)Cn2ccc(N)nc2=O)C(=O)Cn2cnc3c(N)ncnc32)C(=O)Cn2cnc3c(=O)[nH]c(N)nc32)C(=O)Cn2ccc(=O)[nH]c2=O)C(=O)Cn2ccc(N)nc2=O)C(=O)Cn2ccc(N)nc2=O)C(=O)Cn2cnc3c(N)ncnc32)C(=O)Cn2ccc(N)nc2=O)C(=O)Cn2cnc3c(N)ncnc32)CC(=O)NCCN(CC(=O)NCC(=O)O)C(=O)Cn2cc(C)c(=O)[nH]c2=O)c(=O)[nH]c1=O was tested, and the inhibition at 0.025 µM (T47D [1]) was under 20%, the inhibition (T47D [2]) was “Active” and the inhibition at 0.025 µM (T47D [3]) was under 20%. The inhibition (T47D [4]) was “Active”, the inhibition at 0.1 µM (T47D [5]) was under 20% and the inhibition at 0.1 µM (T47D [6]) was 28%.
With Cc1cn(CC(=O)N(CCNC(=O)CN(CCNC(=O)CN(CCNC(=O)CN(CCNC(=O)CN(CCNC(=O)CN(CCNC(=O)CN(CCNC(=O)CN(CCNC(=O)CN(CCNC(=O)CN(CCNC(=O)CN(CCNC(=O)CN(CCNC(=O)CN(CCNC(=O)CN(CCNC(=O)CN(CCNC(=O)CN(CCNC(=O)CN(CCNC(=O)CN(CCNC(=O)CN(CCNC(=O)CN(CCNC(=O)CN(CCNC(=O)CN)C(=O)Cn2ccc(=O)[nH]c2=O)C(=O)Cn2ccc(N)nc2=O)C(=O)Cn2ccc(=O)[nH]c2=O)C(=O)Cn2cnc3c(=O)[nH]c(N)nc32)C(=O)Cn2cnc3c(=O)[nH]c(N)nc32)C(=O)Cn2ccc(N)nc2=O)C(=O)Cn2ccc(N)nc2=O)C(=O)Cn2cnc3c(N)ncnc32)C(=O)Cn2cnc3c(=O)[nH]c(N)nc32)C(=O)Cn2ccc(=O)[nH]c2=O)C(=O)Cn2ccc(N)nc2=O)C(=O)Cn2ccc(N)nc2=O)C(=O)Cn2cnc3c(N)ncnc32)C(=O)Cn2ccc(N)nc2=O)C(=O)Cn2cnc3c(N)ncnc32)C(=O)Cn2cnc3c(=O)[nH]c(N)nc32)C(=O)Cn2ccc(N)nc2=O)C(=O)Cn2ccc(=O)[nH]c2=O)C(=O)Cn2cnc3c(=O)[nH]c(N)nc32)C(=O)Cn2cc(C)c(=O)[nH]c2=O)CC(=O)O)c(=O)[nH]c1=O the inhibition at 0.025 µM (T47D [1]) was 50%, the inhibition (T47D [2]) was “Active” and the inhibition at 0.025 µM (T47D [3]) was 38%. The inhibition (T47D [4]) was “Active”, the inhibition at 0.1 µM (T47D [5]) was 97% and the inhibition at 0.1 µM (T47D [6]) was 100%.
